The subject of test [1] is Mycobacterium tuberculosis. The test is described as follows: Antimycobacterial activity against Mycobacterium tuberculosis H37Rv assessed as growth inhibition after 45 days. It counts as functional. In short, it runs like this:
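Canetti proportion method on Löwenstein–Jensen egg medium. Each compound was added as a sterile DMSO suspension/solution before coagulation (30 min at 85 °C) and tested at five concentrations. Tubes were inoculated with 10⁵ cells/ml and incubated 45 days at 37 °C. Colony counts were expressed as percent of drug-free control. MIC is the lowest concentration giving complete inhibition (0% growth).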

The subject of test [2] is HEK-293T. The experiment in a line: Cytotoxicity against HEK293T cells after 72 hrs by MTT assay. It is filed as cell-based. The conditions noted are these: Homo sapiens. In short, it runs like this:
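HEK 293T cells grown in RPMI-1640 with 10% heat-inactivated foetal calf serum and 2 mM L-glutamine, 37 °C, 5% CO2. Cells seeded at […] cells/ml, grown 24 h, then exposed 72 h to compounds serially diluted from fresh DMSO stocks (final DMSO ≤0.5%), ≥8 wells per concentration. MTT added for 4 h at 37 °C, formazan dissolved in 5% HCOOH/2-propanol, read at 580 nm. Survival expressed as % of untreated control; IC50 from sigmoidal curve fit.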

Molecules are shown by their SMILES. In brackets after ≈: the same amount, converted by molar mass. Structures can show the parent of a compound that is named as a salt. A value given as a limit tells only on which side of the number the result lay.

In general, MIC refers to the smallest concentration in the dilution series that meets the test's criterion for growth inhibition. Broadly, the IC50 is the concentration needed to halve the response being measured. Low values mean greater potency, high ones weaker potency. Turning to `CC1(C)[C@@H]2CC[C@@]1([C@H](O)CN1CCN(c3ccccc3F)CC1)C(=O)C2`, the MIC in test [1] came out at 0.28 µM (≈ 0.101 µg/mL). In test [2], this compound displayed a half-maximal inhibitory concentration (IC50) of 120 µM.

Regarding `CC(C)N(C[C@H](O)[C@]12CC[C@H](CC1=O)C2(C)C)C(C)C`, the MIC in test [1] amounted to 0.37 µM (≈ 0.104 µg/mL). In test [2], this compound gave an IC50 of 166 µM.

For the compound `CC(C)N(C[C@@H](O)[C@]12CC[C@H](CC1=O)C2(C)C)C(C)C`, the MIC in test [1] stood at 10.7 µM (≈ 3 µg/mL).

For the compound `CC1(C)[C@@H]2CC[C@@]1([C@@H](O)CN1CCCC1)C(=O)C2`, the minimum inhibitory concentration (MIC) in test [1] turned out to be 19.9 µM (≈ 5 µg/mL).

Consider `CC1(C)[C@@H]2CC[C@@]1([C@@H](O)CN1CCCCC1)C(=O)C2`, for which the minimal inhibitory concentration (MIC) in test [1] came to 0.38 µM (≈ 0.101 µg/mL). In test [2], the IC50 worked out at 143 µM.

With `CC1(C)[C@@H]2CC[C@@]1([C@H](O)CN1CCCCC1)C(=O)C2`, the MIC in test [1] is 18.8 µM (≈ 5 µg/mL).

With `CC1CCN(C[C@H](O)[C@]23CC[C@H](CC2=O)C3(C)C)CC1`, in test [1], the MIC turned out to be 0.72 µM (≈ 0.201 µg/mL). In test [2], this compound displayed a 50% inhibitory concentration (IC50) of 158 µM.

In the case of `CC1CCN(C[C@@H](O)[C@]23CC[C@H](CC2=O)C3(C)C)CC1`, the MIC in test [1] stood at 0.36 µM (≈ 0.101 µg/mL). The IC50 in test [2] is 169 µM.

For `CN1CCN(C[C@H](O)[C@]23CC[C@H](CC2=O)C3(C)C)CC1`, the MIC in test [1] amounted to 17.8 µM (≈ 5 µg/mL).

Regarding `CN1CCN(C[C@@H](O)[C@]23CC[C@H](CC2=O)C3(C)C)CC1`, in test [1], the MIC turned out to be 17.8 µM (≈ 5 µg/mL).

Consider `CC1(C)[C@@H]2CC[C@@]1([C@@H](O)CN1CCN(c3ccccc3)CC1)C(=O)C2`, for which the minimum inhibitory concentration (MIC) in test [1] came out at 14.6 µM (≈ 5 µg/mL).

With `CC1(C)[C@@H]2CC[C@@]1([C@H](O)CN1CCN(c3ccccc3)CC1)C(=O)C2`, in test [1], the MIC is 14.6 µM (≈ 5 µg/mL).

Turning to `CC1(C)[C@@H]2CC[C@@]1([C@@H](O)CN1CCN(c3ccccc3F)CC1)C(=O)C2`, the MIC in test [1] was determined as 0.28 µM (≈ 0.101 µg/mL). For the same compound, the IC50 in test [2] came to 129 µM.

Regarding `CC1(C)[C@@H]2CC[C@@]1([C@@H](O)CN1CCN(c3ccc(F)cc3)CC1)C(=O)C2`, the MIC in test [1] was found to be 0.28 µM (≈ 0.101 µg/mL). Also, in test [2], the IC50 stood at 82.2 µM.

On to `CC1(C)[C@@H]2CC[C@@]1([C@H](O)CN1CCN(c3ccc(F)cc3)CC1)C(=O)C2`, for which the minimum inhibitory concentration (MIC) in test [1] came out at 0.28 µM (≈ 0.101 µg/mL). Moreover, the 50% inhibitory concentration (IC50) in test [2] stood at 65.1 µM.

On to `CC1(C)[C@@H]2CC[C@@]1([C@@H](O)CN1CCN(c3ccc(Cl)cc3)CC1)C(=O)C2`, for which the MIC in test [1] came to 7.96 µM (≈ 3 µg/mL). Further, the IC50 in test [2] was 8.6 µM.

With `CC1(C)[C@@H]2CC[C@@]1([C@H](O)CN1CCN(c3ccc(Cl)cc3)CC1)C(=O)C2`, the MIC in test [1] came to 0.27 µM (≈ 0.102 µg/mL). The same compound came in with an IC50 in test [2] of 9.2 µM.

Regarding `CC1(C)[C@@H]2CC[C@@]1([C@@H](O)CN1CCOCC1)C(=O)C2`, in test [1], the MIC was found to be 0.37 µM (≈ 0.0989 µg/mL). In test [2], the half-inhibitory concentration (IC50) is more than 200 µM.

As for `CC1(C)[C@@H]2CC[C@@]1([C@H](O)CN1CCOCC1)C(=O)C2`, in test [1], the MIC was 18.7 µM (≈ 5 µg/mL).

In the case of `CC1(C)[C@@H]2CC[C@@]1([C@@H](O)CN1CCSCC1)C(=O)C2`, the MIC in test [1] is 17.6 µM (≈ 5 µg/mL).

Regarding `CC1(C)[C@@H]2CC[C@@]1([C@H](O)CN1CCSCC1)C(=O)C2`, in test [1], the minimal inhibitory concentration (MIC) turned out to be 17.6 µM (≈ 5 µg/mL).

For `CC[C@@H](CO)NCCN[C@@H](CC)CO` [ETHAMBUTOL HYDROCHLORIDE], the minimum inhibitory concentration (MIC) in test [1] was 7.22 µM.

The values above are taken from ChEMBL document CHEMBL3259774, “Antimycobacterial activity of chiral aminoalcohols with camphane scaffold” (Eur J Med Chem, 2014).
